# Assay results of several laboratories.
# Lines come from different studies, so protocols differ.
# Target: Mitogen-activated protein kinase kinase kinase 2 (MAP3K2, Homo sapiens, UniProt Q9Y2U5)
# One construct used (Q9Y2U5 1-619): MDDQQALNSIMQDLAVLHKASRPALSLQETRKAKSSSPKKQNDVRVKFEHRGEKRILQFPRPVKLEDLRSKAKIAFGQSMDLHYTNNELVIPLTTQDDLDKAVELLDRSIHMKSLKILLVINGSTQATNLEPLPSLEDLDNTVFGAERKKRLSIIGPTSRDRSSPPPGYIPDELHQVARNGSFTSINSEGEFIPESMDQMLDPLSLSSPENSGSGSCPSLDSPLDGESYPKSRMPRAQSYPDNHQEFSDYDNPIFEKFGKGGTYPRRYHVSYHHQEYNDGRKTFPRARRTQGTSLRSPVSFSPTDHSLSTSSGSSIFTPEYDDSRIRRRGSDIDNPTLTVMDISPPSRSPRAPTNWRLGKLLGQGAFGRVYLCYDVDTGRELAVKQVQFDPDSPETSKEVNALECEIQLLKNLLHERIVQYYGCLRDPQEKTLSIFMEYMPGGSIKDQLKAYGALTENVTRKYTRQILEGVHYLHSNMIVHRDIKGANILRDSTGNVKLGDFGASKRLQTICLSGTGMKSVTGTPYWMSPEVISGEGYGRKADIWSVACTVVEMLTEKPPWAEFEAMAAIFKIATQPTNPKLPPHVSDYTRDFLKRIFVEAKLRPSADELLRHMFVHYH
SMILES,observed,action,technique,cell line,tested at,measurement,result
CCN1CCN(Cc2ccc(NC(=O)c3ccc(C)c(/C=C/c4cnc5[nH]ccc5c4OC)c3)cc2C(F)(F)F)CC1,target engagement in cells,inhibitor,chemoproteomics,A-375,0.5 µM,inhibition,-0.738%
CC(C)(C)c1nc(-c2cccc(NS(=O)(=O)c3c(F)cccc3F)c2F)c(-c2ccnc(N)n2)s1,enzyme activity,inhibitor,radiometric,,1 µM,remaining activity,57%
COc1cc2c(Nc3ccc(Br)cc3F)ncnc2cc1OCC1CCN(C)CC1,cell-free assay,,,,0.5 µM,remaining signal,108%
Nc1ncnc2occ(-c3ccc(NC(=O)Nc4cc(C(F)(F)F)ccc4F)cc3)c12,cell-free assay,inhibitor,,,20 µM,remaining signal,1.4%
O=c1nc(-c2ccccn2)sc2ccccc12,binding,,competition with immobilised ligand,,1 µM,remaining binding,92%
O=C(Nc1cnn(-c2csc(C(=O)NC3COC3)c2)c1)Nc1c(F)cccc1Cl,enzyme activity,inhibitor,,,5 µM,remaining activity,80.1%
CS(=O)(=O)N1CCCC(NC(=O)[C@H](CCC2CCCCC2)NC(=O)c2ccc(CNc3ncnc4c3nnn4-c3ccccc3)cc2)C1 (some centres unmarked),cell-free assay,,competition with immobilised ligand,,0.1 µM,remaining binding,100%
Cc1sc(C(=O)NC2COC2)cc1-n1cc(NC(=O)Nc2c(F)cccc2Cl)cn1,enzyme activity,inhibitor,,,10 µM,remaining activity,88.1%
CC(C)(O)[C@H]1CC[C@H](Nc2ccc3ncc(-c4cccc(C(F)(F)F)c4)n3n2)CC1,enzyme activity,inhibitor,,,1 µM,remaining activity,95.8%
O=C1Nc2ccc(Cl)cc2C1=Cc1cc(Cl)c(O)c(Cl)c1,cell-free assay,,,,0.5 µM,remaining signal,95.7%
CN([C@@H]1CCc2c(CC(=O)O)c3ccccc3n2C1)S(=O)(=O)c1ccc(F)cc1,cell-free assay,,competition with immobilised ligand,,1 µM,remaining binding,100%
CN1CC(Oc2cnc(C#N)cc2-c2ccn3nc(NC(=O)C4CC4)cc3c2)C1,enzyme activity,inhibitor,,,1 µM,inhibition,0%
O=C1NC(=O)c2cc(Nc3ccc(F)cc3)c(Nc3ccc(F)cc3)cc21,cell-free assay,,,,0.5 µM,remaining signal,94.8%
Cc1c(C(=O)O)cc(-c2ccc(C3CCNCC3)cc2)c2ccc(-c3ccc(C(F)(F)F)cc3)cc12,binding,,competition with immobilised ligand,,1 µM,remaining binding,100%
